In brackets after ≈: the same amount, converted by molar mass.
How the values were obtained:
[1] = Binding affinity to bacteria KPC-2 assessed as dissociation constant
Klebsiella pneumoniae [2] = assay: Antibacterial activity against Klebsiella pneumoniae 935/1884 producing KPC-3 by broth microdilution method; type: functional
Klebsiella pneumoniae [3] = assay: Antibacterial activity against Klebsiella pneumoniae 977/1916 producing KPC-3 by broth microdilution method; type: functional
Klebsiella pneumoniae [4] = assay: Antibacterial activity against Klebsiella pneumoniae CAV 1636 producing OXA-181 by broth microdilution method; type: functional
Acinetobacter baumannii [5] = assay: Antibacterial activity against Acinetobacter baumannii SL46 producing OXA-23/51 infected in sc dosed Swiss albino mouse administered 1 hr post infection and measured upto 7 days; type: functional; details: SL46, 168 h, time <= 7 day
In short: (§1)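 Peritonitis model: male and female Swiss albino mice infected intraperitoneally with 3.5×10^5 to 3×10^6 CFU/mouse in 5% hog gastric mucin (lethal to untreated mice within 24 h). […] Survival followed 7 days; PD50/PD90 by probit analysis.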

Klebsiella pneumoniae [6] = assay: Antibacterial activity against Klebsiella pneumoniae 1108/1989 producing KPC-3 by broth microdilution method; type: functional
Klebsiella pneumoniae [7] = assay: Antibacterial activity against Klebsiella pneumoniae 11978 producing OXA-48 by broth microdilution method; type: functional
Klebsiella pneumoniae [8] = assay: Antibacterial activity against Klebsiella pneumoniae 901/1860 producing KPC-3 by broth microdilution method; type: functional
Pseudomonas aeruginosa [9] = assay: Synergistic antibacterial activity against Pseudomonas aeruginosa 776 assessed as cefepime MIC at 8 ug/ml by broth microdilution method; type: functional; details: dose 8 µg/ml
Klebsiella pneumoniae [10] = assay: Synergistic antibacterial activity against Klebsiella pneumoniae jefferson 1773 producing OXA-181 assessed as meropenem MIC at 8 ug/ml by broth microdilution method; type: functional; details: dose 8 µg/ml
[11] = Inhibition of bacteria KPC-2 assessed as apparent inhibition constant using nitrocefin as substrate
Acinetobacter baumannii [12] = assay: Antibacterial activity against Acinetobacter baumannii NCTC 13303 producing OXA-26/51 infected in sc dosed Swiss albino mouse administered 1 hr post infection and measured upto 7 days; type: functional; details: NCTC 13303, 168 h, time <= 7 day; in short: as §1
Acinetobacter baumannii [13] = assay: Antibacterial activity against Acinetobacter baumannii NCTC 13301 producing OXA-23/51 infected in sc dosed Swiss albino mouse administered 1 hr post infection and measured upto 7 days; type: functional; details: NCTC 13301, 168 h, time <= 7 day; for ED50: read-out: PD50; in short: as §1
Acinetobacter baumannii [14] = assay: Antibacterial activity against ADC deleted Acinetobacter baumannii transfected with pWH1266 OXA-23 by broth microdilution method; type: functional
Pseudomonas aeruginosa [15] = assay: Antibacterial activity against Pseudomonas aeruginosa 776 by broth microdilution method; type: functional
Acinetobacter baumannii [16] = assay: Antibacterial activity against ADC deleted Acinetobacter baumannii by broth microdilution method; type: functional
Pseudomonas aeruginosa [17] = assay: Synergistic antibacterial activity against Pseudomonas aeruginosa 715 assessed as cefepime MIC at 8 ug/ml by broth microdilution method; type: functional; details: dose 8 µg/ml
Escherichia coli = assay: Antibacterial activity against Escherichia coli DH10B transfected with pBC SK (-) KPC-2 by broth microdilution method; type: functional
Pseudomonas aeruginosa [18] = assay: Antibacterial activity against Pseudomonas aeruginosa 795 by broth microdilution method; type: functional
Bacteria [19] = assay: Inhibition of bacteria PDC-3 assessed as Koff rate using nitrocefin as substrate incubated for 30 mins
Bacteria [20] = system: Bacteria
Klebsiella pneumoniae [21] = assay: Antibacterial activity against Klebsiella pneumoniae 440/1360 producing KPC-2 by broth microdilution method; type: functional
Bacteria [22] = assay: Inhibition of bacteria OXA-48 assessed as second order rate constant K2/K using nitrocefin as substrate
Bacteria [23] = assay: Inhibition of bacteria OXA-48 assessed as half life using nitrocefin as substrate
Bacteria [24] = system: Bacteria; remark: listed apart in the source
Klebsiella pneumoniae [25] = assay: Antibacterial activity against Klebsiella pneumoniae CAV 1543 producing OXA-48 by broth microdilution method; type: functional
Bacteria [26] = assay: Inhibition of bacteria KPC-2 assessed as Koff rate using nitrocefin as substrate incubated for 30 mins
Klebsiella pneumoniae [27] = assay: Antibacterial activity against Klebsiella pneumoniae NY BS producing OXA-232 by broth microdilution method; type: functional
Acinetobacter baumannii [28] = assay: Synergistic antibacterial activity against Acinetobacter baumannii NCTC 13301 producing OXA-23/51 infected in sc dosed Swiss albino mouse assessed as cefepime MIC at 8 ug/ml administered 1 hr post infection and measured upto 7 days; type: functional; details: NCTC 13301, 168 h, dose 8 µg/ml, time <= 7 day
Acinetobacter baumannii [29] = assay: Synergistic antibacterial activity against Acinetobacter baumannii NCTC 13301 producing OXA-23/51 infected in sc dosed Swiss albino mouse assessed as meropenem MIC at 8 ug/ml administered 1 hr post infection and measured upto 7 days; type: functional; details: NCTC 13301, 168 h, dose 8 µg/ml, time <= 7 day
Acinetobacter baumannii [30] = assay: Synergistic antibacterial activity against Acinetobacter baumannii NCTC 13301 producing OXA-23/51 infected in sc dosed Swiss albino mouse assessed as tigecycline MIC at 8 ug/ml administered 1 hr post infection and measured upto 7 days; type: functional; details: NCTC 13301, 168 h, dose 8 µg/ml, time <= 7 day
[31] = Inhibition of bacteria OXA-48 assessed as apparent inhibition constant using nitrocefin as substrate
Acinetobacter baumannii [32] = assay: Antibacterial activity against Acinetobacter baumannii NCTC 13303 producing OXA-26/51 infected in sc dosed Swiss albino mouse administered 1 hr post infection and measured upto 7 days; details: NCTC 13303, 168 h
[33] = Binding affinity to bacteria OXA-48 assessed as dissociation constant
Acinetobacter baumannii [34] = assay: Synergistic antibacterial activity against Acinetobacter baumannii NCTC 13301 producing OXA-23/51 infected in sc dosed Swiss albino mouse assessed as colistin MIC at 8 ug/ml administered 1 hr post infection and measured upto 7 days; type: functional; details: NCTC 13301, 168 h, dose 8 µg/ml, time <= 7 day
Acinetobacter baumannii [35] = assay: Synergistic antibacterial activity against Acinetobacter baumannii SL46 producing OXA-23/51 infected in sc dosed Swiss albino mouse assessed as cefepime MIC at 8 ug/ml administered 1 hr post infection and measured upto 7 days; type: functional; details: SL46, 168 h, dose 8 µg/ml, time <= 7 day
Acinetobacter baumannii [36] = assay: Synergistic antibacterial activity against Acinetobacter baumannii NCTC 13303 producing OXA-26/51 infected in sc dosed Swiss albino mouse assessed as tigecycline MIC at 8 ug/ml administered […] post infection and measured upto 7 days; type: functional; details: NCTC 13303, 168 h, dose 8 µg/ml, time <= 7 day
Acinetobacter baumannii [37] = assay: Synergistic antibacterial activity against Acinetobacter baumannii SL46 producing OXA-23/51 infected in sc dosed Swiss albino mouse assessed as meropenem MIC at 8 ug/ml administered 2 hrs post infection and measured upto 7 days; type: functional; details: SL46, 168 h, dose 8 µg/ml, time <= 7 day
Acinetobacter baumannii [38] = assay: Synergistic antibacterial activity against Acinetobacter baumannii NCTC 13303 producing OXA-26/51 infected in sc dosed Swiss albino mouse assessed as meropenem MIC at 8 ug/ml administered […] post infection and measured upto 7 days; type: functional; details: NCTC 13303, 168 h, dose 8 µg/ml, time <= 7 day
Acinetobacter baumannii [39] = assay: Antibacterial activity against Acinetobacter baumannii SL46 producing OXA-23/51 infected in sc dosed Swiss albino mouse administered 1 hr post infection and measured upto 7 days; details: SL46, 168 h

| Compound | Kd [1] [nM] | MIC (Klebsiella pneumoniae [4]) [µg/mL] | MIC (Klebsiella pneumoniae [7]) [µg/mL] | MIC (Pseudomonas aeruginosa [9]) [µg/mL] | MIC (Klebsiella pneumoniae [10]) [µg/mL] | Ki [11] [nM] | ED90 (Acinetobacter baumannii [13]) [mg/kg] | ED50 (Acinetobacter baumannii [13]) [mg/kg] | MIC (Pseudomonas aeruginosa [15]) [µg/mL] | MIC (Acinetobacter baumannii [16]) [µg/mL] | MIC (Pseudomonas aeruginosa [17]) [µg/mL] | MIC (Escherichia coli) [µg/mL] | MIC (Pseudomonas aeruginosa [18]) [µg/mL] | T1/2 (Bacteria [20]) [h] | K (Bacteria [22]) | T1/2 (Bacteria [23]) [h] | T1/2 (Bacteria [24]) [h] | other results |
| --- | --- | --- | --- | --- | --- | --- | --- | --- | --- | --- | --- | --- | --- | --- | --- | --- | --- | --- |
| O=C(NNC(=O)[C@@H]1CC[C@@H]2CN1C(=O)N2OS(=O)(=O)O)[C@@H]1CCCNC1 [ZIDEBACTAM] | 43 | > 16 | > 16 | 16 | ≤ 0.12 | 4500 | 52.3 | 23.2 |  |  |  |  |  |  |  |  |  | MIC (Klebsiella pneumoniae [2]): > 16 µg/mL; MIC (Klebsiella pneumoniae [3]): > 16 µg/mL; ED90 (Acinetobacter baumannii [5]): 52.3 mg/kg; ED50 (Acinetobacter baumannii [5]; read-out: PD50): 23.2 mg/kg; MIC (Klebsiella pneumoniae [6]): > 16 µg/mL; MIC (Klebsiella pneumoniae [8]): > 16 µg/mL; ED90 (Acinetobacter baumannii [12]): 23.2 mg/kg; ED50 (Acinetobacter baumannii [12]; read-out: PD50): < 23.2 mg/kg |
| O=C(NNC(=O)[C@@H]1CC[C@@H]2CN1C(=O)N2OS(=O)(=O)O)[C@@H]1CCNC1 | 40 |  |  | 0.25 |  | 7800 |  |  | 8 (≈ 21.2 µM) | 16 (≈ 42.4 µM) | 0.25 |  |  |  |  |  |  | MIC (Acinetobacter baumannii [14]): 16 µg/mL (≈ 42.4 µM) |
| O.O=C(NC1CCNCC1)[C@@H]1CC[C@@H]2CN1C(=O)N2OS(=O)(=O)O [RELEBACTAM] |  |  |  |  |  |  |  |  | > 16 |  |  | > 16 | > 16 |  |  |  |  |  |
| NC(=O)[C@@H]1CC[C@@H]2CN1C(=O)N2OS(=O)(=O)[O-].[Na+] [AVIBACTAM SODIUM] |  | > 16 | > 16 |  |  |  |  |  |  | 16 |  |  |  | 23.9 | 1.4 10^3/M/s | 16.7 | 30.4 | K (Bacteria [19]): 8 10^-4/s; MIC (Klebsiella pneumoniae [21]): > 16 µg/mL; MIC (Klebsiella pneumoniae [25]): > 16 µg/mL; K (Bacteria [26]): 1.4 10^-4/s; MIC (Klebsiella pneumoniae [27]): > 16 µg/mL |
| N#C[C@@H]1CC[C@@H]2CN1C(=O)N2OS(=O)(=O)[O-].[Na+] |  |  |  |  | 0.25 |  | 23.7 | 16.3 |  |  | > 16 | > 16 | > 16 | 0.383 | 6.4 10^5/M/s | 0.217 | 0.483 | MIC (Acinetobacter baumannii [28]): > 256 µg/mL; MIC (Acinetobacter baumannii [29]): 1 µg/mL; MIC (Acinetobacter baumannii [30]): 1 µg/mL; Ki [31]: 290 nM; ED90 (Acinetobacter baumannii [32]): 49.4 mg/kg; ED50 (Acinetobacter baumannii [32]; read-out: PD50): 24 mg/kg; Kd [33]: 1.4 nM; MIC (Acinetobacter baumannii [34]): 1 µg/mL; MIC (Acinetobacter baumannii [35]): > 512 µg/mL; MIC (Acinetobacter baumannii [36]): 1 µg/mL; MIC (Acinetobacter baumannii [37]): 64 µg/mL; MIC (Acinetobacter baumannii [38]): 256 µg/mL; ED90 (Acinetobacter baumannii [39]): 66.2 mg/kg; ED50 (Acinetobacter baumannii [39]; read-out: PD50): 24.9 mg/kg |
